Measurements published in ChEMBL document CHEMBL4689842, “EUbOPEN Chemogenomics Library wave 1” (2021).

System: HEK-293T
Experiment: Multiplex assay against HEK293T;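 on Population Tubulin-Different-Phenotype (%): share of the cells with healthy nuclei that show this phenotype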
Assay type: toxicity, cell-based
Settings: human
Summary of the method: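 Phenotypes for tubulin, mitochondrial mass and membrane permeability are expressed as per cents of healthy-nucleus cells. Cells were stained live at seeding with Hoechst33342, BioTracker Green Microtubule Cytoskeleton Dye, MitoTracker Red and Annexin V Alexa Fluor 680, then imaged after compound addition on a CQ1 microscope at 37°C and 5% CO2. Machine-learning gating in CellPathfinder separated Hoechst high-intensity objects from normal cells, divided normal cells by nuclear state (healthy, pyknosed, fragmented) and divided pyknosed cells into mitotic or apoptotic.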

[1] = 12 h, 1 µM, compound concentration 1 uM, replicate 1
[2] = 12 h, 1 µM, compound concentration 1 uM, replicate 2
[3] = 12 h, 10 µM, compound concentration 10 uM, replicate 1
[4] = 12 h, 10 µM, compound concentration 10 uM, replicate 2
[5] = 24 h, 1 µM, compound concentration 1 uM, replicate 1
[6] = 24 h, 1 µM, compound concentration 1 uM, replicate 2
[7] = 24 h, 10 µM, compound concentration 10 uM, replicate 1
[8] = 24 h, 10 µM, compound concentration 10 uM, replicate 2
[9] = 48 h, 1 µM, compound concentration 1 uM, replicate 1
[10] = 48 h, 1 µM, compound concentration 1 uM, replicate 2
[11] = 48 h, 10 µM, compound concentration 10 uM, replicate 1
[12] = 48 h, 10 µM, compound concentration 10 uM, replicate 2

## CNc1nc(NCc2ccc(NS(C)(=O)=O)cc2Cl)cc(-c2ccccn2)n1
[1]
  Population Apoptotic (%): 52%
  Population Fragmented Nuclei (%): 18%
  Population Healthy Nuclei (%): 36%
  Population Hoechst High Intensity Objects (%): 17%
  Population Membrane Permeable-Phenotype (%): 3%
  Population Mitochondria Different-Phenotype (%): 75%
  Population Mitotic Cells (%): 48%
  Population Normal (%): 82%
  Population Pyknosed Nuclei (%): 44%
  Population Tubulin-Different-Phenotype (%): 38%
  Total Cell Count: 203
[2]
  Population Apoptotic (%): 14%
  Population Fragmented Nuclei (%): 6%
  Population Healthy Nuclei (%): 43%
  Population Hoechst High Intensity Objects (%): 2%
  Population Membrane Permeable-Phenotype (%): 6%
  Population Mitochondria Different-Phenotype (%): 18%
  Population Mitotic Cells (%): 85%
  Population Normal (%): 97%
  Population Pyknosed Nuclei (%): 50%
  Population Tubulin-Different-Phenotype (%): 23%
  Total Cell Count: 273
[3]
  Population Apoptotic (%): 60%
  Population Fragmented Nuclei (%): 9%
  Population Healthy Nuclei (%): 25%
  Population Hoechst High Intensity Objects (%): 14%
  Population Mitochondria Different-Phenotype (%): 95%
  Population Mitotic Cells (%): 39%
  Population Normal (%): 85%
  Population Pyknosed Nuclei (%): 65%
  Population Tubulin-Different-Phenotype (%): 92%
  Total Cell Count: 190
[4]
  Population Apoptotic (%): 25%
  Population Fragmented Nuclei (%): 4%
  Population Healthy Nuclei (%): 18%
  Population Hoechst High Intensity Objects (%): 4%
  Population Membrane Permeable-Phenotype (%): 0%
  Population Mitochondria Different-Phenotype (%): 50%
  Population Mitotic Cells (%): 74%
  Population Normal (%): 95%
  Population Pyknosed Nuclei (%): 76%
  Population Tubulin-Different-Phenotype (%): 73%
  Total Cell Count: 189
[5]
  Population Apoptotic (%): 55%
  Population Fragmented Nuclei (%): 16%
  Population Healthy Nuclei (%): 52%
  Population Hoechst High Intensity Objects (%): 18%
  Population Membrane Permeable-Phenotype (%): 0%
  Population Mitochondria Different-Phenotype (%): 50%
  Population Mitotic Cells (%): 45%
  Population Normal (%): 81%
  Population Pyknosed Nuclei (%): 31%
  Population Tubulin-Different-Phenotype (%): 25%
  Total Cell Count: 234
[6]
  Population Apoptotic (%): 16%
  Population Fragmented Nuclei (%): 4%
  Population Healthy Nuclei (%): 57%
  Population Hoechst High Intensity Objects (%): 5%
  Population Membrane Permeable-Phenotype (%): 7%
  Population Mitochondria Different-Phenotype (%): 14%
  Population Mitotic Cells (%): 83%
  Population Normal (%): 94%
  Population Pyknosed Nuclei (%): 37%
  Population Tubulin-Different-Phenotype (%): 31%
  Total Cell Count: 355
[7]
  Population Apoptotic (%): 63%
  Population Fragmented Nuclei (%): 10%
  Population Healthy Nuclei (%): 29%
  Population Hoechst High Intensity Objects (%): 14%
  Population Membrane Permeable-Phenotype (%): 0%
  Population Mitochondria Different-Phenotype (%): 95%
  Population Mitotic Cells (%): 36%
  Population Normal (%): 85%
  Population Pyknosed Nuclei (%): 60%
  Population Tubulin-Different-Phenotype (%): 87%
  Total Cell Count: 193
[8]
  Population Apoptotic (%): 34%
  Population Fragmented Nuclei (%): 3%
  Population Healthy Nuclei (%): 25%
  Population Hoechst High Intensity Objects (%): 6%
  Population Mitochondria Different-Phenotype (%): 88%
  Population Mitotic Cells (%): 65%
  Population Normal (%): 93%
  Population Pyknosed Nuclei (%): 71%
  Population Tubulin-Different-Phenotype (%): 95%
  Total Cell Count: 177
[9]
  Population Apoptotic (%): 47%
  Population Fragmented Nuclei (%): 15%
  Population Healthy Nuclei (%): 64%
  Population Hoechst High Intensity Objects (%): 8%
  Population Membrane Permeable-Phenotype (%): 2%
  Population Mitochondria Different-Phenotype (%): 24%
  Population Mitotic Cells (%): 52%
  Population Normal (%): 91%
  Population Pyknosed Nuclei (%): 19%
  Population Tubulin-Different-Phenotype (%): 18%
  Total Cell Count: 336
[10]
  Population Apoptotic (%): 14%
  Population Fragmented Nuclei (%): 5%
  Population Healthy Nuclei (%): 76%
  Population Hoechst High Intensity Objects (%): 3%
  Population Membrane Permeable-Phenotype (%): 5%
  Population Mitochondria Different-Phenotype (%): 7%
  Population Mitotic Cells (%): 85%
  Population Normal (%): 96%
  Population Pyknosed Nuclei (%): 18%
  Population Tubulin-Different-Phenotype (%): 26%
  Total Cell Count: 601
[11]
  Population Apoptotic (%): 74%
  Population Fragmented Nuclei (%): 15%
  Population Healthy Nuclei (%): 29%
  Population Hoechst High Intensity Objects (%): 16%
  Population Membrane Permeable-Phenotype (%): 2%
  Population Mitochondria Different-Phenotype (%): 85%
  Population Mitotic Cells (%): 25%
  Population Normal (%): 83%
  Population Pyknosed Nuclei (%): 54%
  Population Tubulin-Different-Phenotype (%): 93%
  Total Cell Count: 189
[12]
  Population Apoptotic (%): 61%
  Population Fragmented Nuclei (%): 5%
  Population Healthy Nuclei (%): 26%
  Population Hoechst High Intensity Objects (%): 5%
  Population Membrane Permeable-Phenotype (%): 7%
  Population Mitochondria Different-Phenotype (%): 76%
  Population Mitotic Cells (%): 38%
  Population Normal (%): 94%
  Population Pyknosed Nuclei (%): 67%
  Population Tubulin-Different-Phenotype (%): 82%
  Total Cell Count: 202
